From ChEMBL document CHEMBL1143827, “In vitro activity of 2,4-diamino-6-[2-(phosphonomethoxy)ethoxy]-pyrimidine against multidrug-resistant hepatitis B virus mutants” (Antimicrob Agents Chemother, 2007)

Key:
Hepatitis B virus [1] = experiment: Antiviral activity against entecavir-resistant HBV with reverse transcriptase L180M/S202G/M204V mutant; type: functional, organism-based
Procedure, shortened: (§1)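 Huh7 cells transiently transfected with plasmids carrying 1.1 genome units of mutant or wild-type HBV under the chicken beta-actin promoter. Drug range was 0 to 100 μM for PMEO-DAPym, lamivudine, adefovir and tenofovir. Intracellular HBV DNA was purified and analysed by Southern blot to give EC50. Values are means of at least three independent experiments, each run in triplicate.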

Hepatitis B virus [2] = experiment: Antiviral activity against wild type HBV genotype E assessed as inhibition of replication; type: functional, organism-based
Procedure, shortened: (§2)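 Huh7 hepatoma cells were transiently transfected with plasmids carrying 1.1 genome units of wild-type HBV under a chicken beta-actin promoter, then treated with drug across a range starting at 0 μM (up to 100 μM for some drugs). Intracellular HBV DNA was purified and analysed by Southern blot to derive EC50. Values are means of at least three independent experiments, each run in triplicate.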

Hepatitis B virus [3] = experiment: Antiviral activity against lamivudine-resistant HBV with reverse transcriptase L180M/M204V mutant; type: functional, organism-based; procedure, shortened: as §1
Hepatitis B virus [4] = experiment: Antiviral activity against lamivudine-adenofir-resistant HBV with reverse transcriptase V173L/L180M/A181V mutant; type: functional, organism-based; procedure, shortened: as §1
Hepatitis B virus [5] = experiment: Antiviral activity against lamivudine-adefovir-resistant HBV with reverse transcriptase L180M/M204V/N236T mutant assessed as inhibition of replication; type: functional, organism-based; procedure, shortened: as §1
Hepatitis B virus [6] = experiment: Fold resistance, ratio of lamivudine-resistant HBV with reverse transcriptase L180M/A181V mutant to wild-type HBV genotype E; type: functional
Procedure, shortened: (§3)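 Each mutant and its corresponding wild-type strain were transfected into Huh7 cells and treated in parallel with the same drug concentration range, with HBV DNA read by Southern blot. Fold resistance = mutant EC50 / corresponding wild-type EC50. Uses means of at least three independent experiments, each in triplicate.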

Hepatitis B virus [7] = experiment: Antiviral activity against wild type HBV genotype H assessed as inhibition of replication; type: functional, organism-based; procedure, shortened: as §2
Hepatitis B virus [8] = experiment: Antiviral activity against wild type HBV assessed as inhibition of replication; type: functional, organism-based; procedure, shortened: as §2
Hepatitis B virus [9] = experiment: Fold resistance, ratio of EC50 for adenofir-resistant HBV with reverse transcriptase N236T mutant to EC50 for wild-type HBV; type: functional; procedure, shortened: as §3
Hepatitis B virus [10] = experiment: Fold resistance, ratio of lamivudine -adenofir-resistant with HBV reverse transcriptase V173L/L180M/A181V/M204V/N236T mutant to wild-type HBV genotype E; type: functional; procedure, shortened: as §3
Hepatitis B virus [11] = experiment: Fold resistance, ratio of lamivudine-resistant HBV with reverse transcriptase V173L/L180/M204V mutant to wild-type HBV genotype H; type: functional; procedure, shortened: as §3
Hepatitis B virus [12] = experiment: Antiviral activity against adenofir-resistant HBV with reverse transcriptase N236T mutant assessed as inhibition of replication; type: functional, organism-based; procedure, shortened: as §1
Hepatitis B virus [13] = experiment: Fold resistance, ratio of lamivudine-resistant HBV with reverse transcriptase L180M/M204V mutant to wild-type HBV genotype E; type: functional; procedure, shortened: as §3
Hepatitis B virus [14] = experiment: Fold resistance, ratio of EC50 for lamivudine-resistant HBV with reverse transcriptase L180M/M204V mutant to EC50 for wild-type HBV; type: functional; procedure, shortened: as §3
Hepatitis B virus [15] = experiment: Fold resistance, ratio of EC50 for lamivudine-adefovir-resistant HBV with reverse transcriptase L180M/M204V/N236T mutant to EC50 for wild-type HBV; type: functional; procedure, shortened: as §3
Hepatitis B virus [16] = experiment: Antiviral activity against lamivudine-resistant HBV with reverse transcriptase L180M/M204V mutant assessed as inhibition of replication; type: functional, organism-based; procedure, shortened: as §1
[17] = Effect on cell viability in human Huh7 cells; type: cell-based, Huh-7
Procedure, shortened: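 Huh7 cells were exposed to drug, and viability was read as neutral red dye uptake. CC50 is the concentration that cut uptake by 50%, given as mean ± SD of three independent experiments run in quadruplicate.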

Hepatitis B virus [18] = experiment: Fold resistance, ratio of entecavir-resistant HBV with reverse transcriptase L180M/S202G/M204V mutant to wild-type HBV genotype H; type: functional; procedure, shortened: as §3
Hepatitis B virus [19] = experiment: Antiviral activity against Lamivudine -adenofir-resistant HBV with reverse transcriptase V173L/L180M/A181V/M204V/N236T mutant; type: functional, organism-based; procedure, shortened: as §1
Hepatitis B virus [20] = experiment: Antiviral activity against lamivudine-resistant HBV with reverse transcriptase L180M/A181V mutant; type: functional, organism-based; procedure, shortened: as §1
Hepatitis B virus [21] = experiment: Fold resistance, ratio of Lamivudine -adenofir-resistant HBV with reverse transcriptase V173L/L180M/A181V mutant to wildtype HBV genotype E; type: functional; procedure, shortened: as §3
Hepatitis B virus [22] = experiment: Inhibition of wild type HBV replication in Huh7 cells; type: functional, organism-based; details: Huh-7; procedure, shortened: as §2
Hepatitis B virus [23] = experiment: Antiviral activity against Lamivudine -adenofir-resistant HBV with reverse transcriptase V173L/L180M/A181V/M204V mutant; type: functional, organism-based; procedure, shortened: as §1
Hepatitis B virus [24] = experiment: Antiviral activity against lamivudine-adenofir-resistant HBV with reverse transcriptase V173L/L180M/A181V/N236T mutant; type: functional, organism-based; procedure, shortened: as §1
Hepatitis B virus [25] = experiment: Antiviral activity against lamivudine-resistant HBV with reverse transcriptase V173L/L180/M204V mutant; type: functional, organism-based; procedure, shortened: as §1
Hepatitis B virus [26] = experiment: Fold resistance, ratio of Lamivudine -adenofir-resistant with HBV reverse transcriptase V173L/L180M/A181V/N236T mutant to wildtype HBV genotype E; type: functional; procedure, shortened: as §3
Hepatitis B virus [27] = experiment: Fold resistance, ratio of Lamivudine -adenofir-resistant with HBV reverse transcriptase V173L/L180M/A181V/M204V mutant to wildtype HBV genotype E; type: functional; procedure, shortened: as §3

SMILES: Nc1cc(OCCOCP(=O)(O)O)nc(N)n1
- EC50 (Hepatitis B virus [1]): 4.5 µM
- EC50 (Hepatitis B virus [2]): 5.6 µM
- EC50 (Hepatitis B virus [3]): 5.3 µM
- EC50 (Hepatitis B virus [4]): 24 µM
- EC50 (Hepatitis B virus [5]): 5.7 µM
- Ratio EC50 (Hepatitis B virus [6]): 4.8
- EC50 (Hepatitis B virus [7]): 4.4 µM
- EC50 (Hepatitis B virus [8]): 4 µM
- Ratio EC50 (Hepatitis B virus [9]): 1.1
- Ratio EC50 (Hepatitis B virus [10]): 2.1
- Ratio EC50 (Hepatitis B virus [11]): 0.9
- EC50 (Hepatitis B virus [12]): 4.5 µM
- Ratio EC50 (Hepatitis B virus [13]): 0.9
- Ratio EC50 (Hepatitis B virus [14]): 1.2
- Ratio EC50 (Hepatitis B virus [15]): 1.4
- EC50 (Hepatitis B virus [16]): 4.7 µM
- CC50 [17]: > 1000 µM
- Ratio EC50 (Hepatitis B virus [18]): 1
- EC50 (Hepatitis B virus [19]): 12 µM
- EC50 (Hepatitis B virus [20]): 27 µM
- Ratio EC50 (Hepatitis B virus [21]): 4.3
- EC50 (Hepatitis B virus [22]): 4.9 µM
- EC50 (Hepatitis B virus [23]): 18 µM
- EC50 (Hepatitis B virus [24]): 29 µM
- EC50 (Hepatitis B virus [25]): 4.1 µM
- Ratio EC50 (Hepatitis B virus [26]): 5.1
- Ratio EC50 (Hepatitis B virus [27]): 3.2

SMILES: CC(C)(C)C(=O)OCOP(=O)(COCCn1cnc2c(N)ncnc21)OCOC(=O)C(C)(C)C [ADEFOVIR DIPIVOXIL]
- EC50 (Hepatitis B virus [1]): 15 µM
- EC50 (Hepatitis B virus [2]): 10 µM
- EC50 (Hepatitis B virus [3]): 15 µM
- EC50 (Hepatitis B virus [4]): 48 µM
- EC50 (Hepatitis B virus [5]): 100 µM
- Ratio EC50 (Hepatitis B virus [6]): 2.7
- EC50 (Hepatitis B virus [7]): 13.6 µM
- EC50 (Hepatitis B virus [8]): 15.8 µM
- Ratio EC50 (Hepatitis B virus [9]): 3.2
- Ratio EC50 (Hepatitis B virus [10]): 7.7
- Ratio EC50 (Hepatitis B virus [11]): 0.7
- EC50 (Hepatitis B virus [12]): 50.3 µM
- Ratio EC50 (Hepatitis B virus [13]): 1.5
- Ratio EC50 (Hepatitis B virus [14]): 0.98
- Ratio EC50 (Hepatitis B virus [15]): 6.3
- EC50 (Hepatitis B virus [16]): 15.5 µM
- CC50 [17]: 365 µM
- Ratio EC50 (Hepatitis B virus [18]): 1.1
- EC50 (Hepatitis B virus [19]): 77 µM
- EC50 (Hepatitis B virus [20]): 27 µM
- Ratio EC50 (Hepatitis B virus [21]): 4.8
- EC50 (Hepatitis B virus [22]): 13 µM
- EC50 (Hepatitis B virus [23]): 40 µM
- EC50 (Hepatitis B virus [24]): > 100 µM
- EC50 (Hepatitis B virus [25]): 9.8 µM
- Ratio EC50 (Hepatitis B virus [26]): >10
- Ratio EC50 (Hepatitis B virus [27]): 4

SMILES: C=C1[C@H](CO)[C@@H](O)C[C@@H]1n1cnc2c(=O)[nH]c(N)nc21.O [ENTECAVIR]
- EC50 (Hepatitis B virus [1]): 18 µM
- EC50 (Hepatitis B virus [2]): 0.06 µM
- EC50 (Hepatitis B virus [3]): 10.5 µM
- EC50 (Hepatitis B virus [4]): 2.75 µM
- EC50 (Hepatitis B virus [5]): 5 µM
- Ratio EC50 (Hepatitis B virus [6]): 28
- EC50 (Hepatitis B virus [7]): 0.09 µM
- EC50 (Hepatitis B virus [8]): 0.8 µM
- Ratio EC50 (Hepatitis B virus [9]): 0.88
- Ratio EC50 (Hepatitis B virus [10]): 461
- Ratio EC50 (Hepatitis B virus [11]): 43
- EC50 (Hepatitis B virus [12]): 0.7 µM
- Ratio EC50 (Hepatitis B virus [13]): 175
- Ratio EC50 (Hepatitis B virus [14]): 6.25
- Ratio EC50 (Hepatitis B virus [15]): 6.25
- EC50 (Hepatitis B virus [16]): 5 µM
- CC50 [17]: 125 µM
- Ratio EC50 (Hepatitis B virus [18]): 210
- EC50 (Hepatitis B virus [19]): 25.4 µM
- EC50 (Hepatitis B virus [20]): 1.5 µM
- Ratio EC50 (Hepatitis B virus [21]): 50
- EC50 (Hepatitis B virus [22]): 0.3 µM
- EC50 (Hepatitis B virus [23]): ≥ 50 µM
- EC50 (Hepatitis B virus [24]): 0.5 µM
- EC50 (Hepatitis B virus [25]): 3.7 µM
- Ratio EC50 (Hepatitis B virus [26]): 9
- Ratio EC50 (Hepatitis B virus [27]): >=800

SMILES: Nc1ccn([C@@H]2CS[C@H](CO)O2)c(=O)n1 [LAMIVUDINE]
- EC50 (Hepatitis B virus [1]): > 100 µM
- EC50 (Hepatitis B virus [2]): 0.1 µM
- EC50 (Hepatitis B virus [3]): > 100 µM
- EC50 (Hepatitis B virus [4]): 100 µM
- EC50 (Hepatitis B virus [5]): > 100 µM
- Ratio EC50 (Hepatitis B virus [6]): 800
- EC50 (Hepatitis B virus [7]): 0.64 µM
- EC50 (Hepatitis B virus [8]): 2.48 µM
- Ratio EC50 (Hepatitis B virus [9]): 1.06
- Ratio EC50 (Hepatitis B virus [10]): >1000
- Ratio EC50 (Hepatitis B virus [11]): >156
- EC50 (Hepatitis B virus [12]): 2.65 µM
- Ratio EC50 (Hepatitis B virus [13]): >1000
- Ratio EC50 (Hepatitis B virus [14]): >40
- Ratio EC50 (Hepatitis B virus [15]): >40
- EC50 (Hepatitis B virus [16]): > 100 µM
- CC50 [17]: > 1000 µM
- Ratio EC50 (Hepatitis B virus [18]): >156
- EC50 (Hepatitis B virus [19]): > 100 µM
- EC50 (Hepatitis B virus [20]): 80 µM
- Ratio EC50 (Hepatitis B virus [21]): 1000
- EC50 (Hepatitis B virus [22]): 1 µM
- EC50 (Hepatitis B virus [23]): > 100 µM
- EC50 (Hepatitis B virus [24]): > 100 µM
- EC50 (Hepatitis B virus [25]): > 100 µM
- Ratio EC50 (Hepatitis B virus [26]): >1000
- Ratio EC50 (Hepatitis B virus [27]): >1000

SMILES: C[C@H](Cn1cnc2c(N)ncnc21)OCP(=O)(O)O [TENOFOVIR ANHYDROUS]
- EC50 (Hepatitis B virus [1]): 27 µM
- EC50 (Hepatitis B virus [2]): 25 µM
- EC50 (Hepatitis B virus [3]): 27 µM
- EC50 (Hepatitis B virus [4]): 42 µM
- EC50 (Hepatitis B virus [5]): 45.5 µM
- Ratio EC50 (Hepatitis B virus [6]): 1.4
- EC50 (Hepatitis B virus [7]): 13.6 µM
- EC50 (Hepatitis B virus [8]): 10.3 µM
- Ratio EC50 (Hepatitis B virus [9]): 4.5
- Ratio EC50 (Hepatitis B virus [10]): 1.8
- Ratio EC50 (Hepatitis B virus [11]): 1.2
- EC50 (Hepatitis B virus [12]): 46 µM
- Ratio EC50 (Hepatitis B virus [13]): 1.1
- Ratio EC50 (Hepatitis B virus [14]): 3.4
- Ratio EC50 (Hepatitis B virus [15]): 4.4
- EC50 (Hepatitis B virus [16]): 35.2 µM
- CC50 [17]: > 1000 µM
- Ratio EC50 (Hepatitis B virus [18]): 2
- EC50 (Hepatitis B virus [19]): 46 µM
- EC50 (Hepatitis B virus [20]): 36 µM
- Ratio EC50 (Hepatitis B virus [21]): 1.6
- EC50 (Hepatitis B virus [22]): 16 µM
- EC50 (Hepatitis B virus [23]): 45 µM
- EC50 (Hepatitis B virus [24]): 28 µM
- EC50 (Hepatitis B virus [25]): 16 µM
- Ratio EC50 (Hepatitis B virus [26]): 1.1
- Ratio EC50 (Hepatitis B virus [27]): 1.8
